Assay results from ChEMBL document CHEMBL4261484, “Design, synthesis and anticonvulsant-analgesic activity of new N-[(phenoxy)alkyl]- and N-[(phenoxy)ethoxyethyl]aminoalkanols” (Medchemcomm, 2017).
The source made the active and inactive calls.

What was measured:
Mus musculus [1] = experiment: Anticonvulsant activity in mouse assessed as protection against maximal electroshock-induced seizures at 100 mg/kg, ip; format: functional, organism-based
Summary of the method: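 Mice dosed ip; maximal seizures induced by auricular electroshock (25 mA, 500 V, 50 Hz, 0.2 s). Endpoint: hind-limb tonic extension; animals without it scored protected. Read-out is number protected over number tested.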

Mus musculus [2] = experiment: Toxicity in mouse at 100 mg/kg, ip measured during maximal electroshock seizure test; format: organism-based; conditions: in vivo
Mus musculus [3] = experiment: Toxicity in mouse at 30 mg/kg, ip measured during maximal electroshock seizure test; format: organism-based; conditions: in vivo
Mus musculus [4] = experiment: Toxicity in mouse at 25 mg/kg, ip measured during maximal electroshock seizure test; format: organism-based; conditions: in vivo
Mus musculus [5] = experiment: Anticonvulsant activity in ip dosed mouse assessed as protection against maximal electroshock-induced seizures; format: functional
Summary of the method: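 Mice were dosed ip. Maximal seizures were induced by auricular electrodes (25 mA, 500 V, 50 Hz, 0.2 s). Absence of hind-limb tonic extension counted as protection. […] Motor impairment was scored on a 10 rpm rotarod, giving TD50 the same way.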

[6] = Neurotoxicity in ip dosed mouse assessed as motor impairment measured for one min by rotarod test; format: toxicity, organism-based; conditions: in vivo
Summary of the method: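 Mice trained on an accelerating rotarod, then tested at least 24 h later after ip pretreatment, on a rod turning at 10 rpm. Neurotoxicity was scored as failure to stay on the rod for one minute. Read-out is mice impaired over mice tested.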

[7] = Protection index, ratio of TD50 for neurotoxicity in ip dosed mouse by rotarod test to ED50 for anticonvulsant activity in mouse by maximal electroshock seizure test; format: toxicity, organism-based; conditions: in vivo, read-out: Ratio TD50/ED50
Mus musculus [8] = experiment: Anticonvulsant activity in mouse assessed as current strength required to induce tonic hind-limb extension in 50% of the animals at 10 mg/kg, ip by maximal electroshock seizure threshold test (reference value: 6.05 to 8.13 mA); format: functional
Mus musculus [9] = experiment: Anticonvulsant activity in mouse assessed as increase in electroconvulsive threshold at 10 mg/kg, ip by maximal electroshock seizure threshold test relative to control; format: functional
Mus musculus [10] = experiment: Anticonvulsant activity in mouse assessed as protection against subcutaneous pentylenetetrazole-induced seizures by measuring latency time of tonic seizures at 100 mg/kg, ip measured for 30 mins post pentylenetetrazole challenge at 0.5 hrs after compound dosing (reference value: 562.8 to 614.9 secs); format: functional
Mus musculus [11] = experiment: Anticonvulsant activity in mouse assessed as protection against subcutaneous pentylenetetrazole-induced seizures by measuring latency time of tonic seizures at 30 mg/kg, ip measured for 30 mins post pentylenetetrazole challenge at 0.5 hrs after compound dosing (reference value: 562.8 to 614.9 secs); format: functional
Mus musculus [12] = experiment: Anticonvulsant activity in mouse assessed as protection against subcutaneous pentylenetetrazole-induced seizures at 100 mg/kg, ip measured for 30 mins post pentylenetetrazole challenge at 0.5 hrs after compound dosing relative to control; format: functional
Mus musculus [13] = experiment: Anticonvulsant activity in mouse assessed as protection against subcutaneous pentylenetetrazole-induced seizures at 30 mg/kg, ip measured for 30 mins post pentylenetetrazole challenge at 0.5 hrs after compound dosing relative to control; format: functional
Mus musculus [14] = experiment: Analgesic activity in mouse assessed as time of paw licking during phase 1 at 27 mg/kg, ip measured for 5 mins by formalin test (reference value: 43.89 +/- 6.64 secs); format: functional
Summary of the method: (§1)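 Formalin test in mice: 20 μL of 5% formalin injected intraplantarly into the right hind paw. Each mouse was observed alone in a glass beaker for 30 min. Time (s) spent licking or biting the injected paw was recorded at 0–5 min (acute phase) and 15–30 min (inflammatory phase).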

Mus musculus [15] = experiment: Analgesic activity in mouse assessed as decrease in time of paw licking during phase 2 at 27 mg/kg, ip measured for 15 to 30 mins by formalin test relative to control; format: functional; design: scale not given: the % may be the effect or the level left; summary of the method: as §1
Mus musculus [16] = experiment: Toxicity in mouse assessed as effect on spontaneous activity at 27 mg/kg, ip measured for 30 mins by photoresistor actometer relative to control; format: organism-based; conditions: in vivo, 0.5 h
Summary of the method: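 Mice dosed ip; locomotor activity by photoresistor actometers counting light-beam interruptions. Each mouse was habituated 30 min in a cage, then crossings were counted over a 30 min session. Data are mean ± SEM and % change vs control; unpaired t test.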

Mus musculus [17] = experiment: Neurotoxicity in mouse assessed as motor impairment by measuring time of escaping from chimney at 27 mg/kg, ip measured for 60 secs (reference value: 8.87 +/- 1.79 secs); format: toxicity, organism-based; conditions: in vivo, 1 min
Summary of the method: (§2)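 Mice dosed ip; trained, selected animals placed in a horizontal tube 25 cm long and 2.5 cm in diameter, then tube reversed so mice must climb out backward. Read-outs: escape time (s) ± SEM and % animals losing coordination versus control. Unpaired t test.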

Mus musculus [18] = experiment: Neurotoxicity in mouse assessed as motor impairment by measuring loss of coordination at 27 mg/kg, ip measured for 60 secs by chimney test relative to control; format: toxicity, organism-based; conditions: in vivo, 1 min; summary of the method: as §2
HepG2 [19] = experiment: Cytotoxicity against human HepG2 cells assessed as effect on cell viability at 10 to 250 uM after 24 hrs by MTT assay; format: cell-based; conditions: hepg2, 24 h
Summary of the method: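 HepG2 cells grown in MEM with 10% FBS (37 °C, 5% CO2) and seeded at 1 × 10^4. After overnight culture, exposed to 10–250 μM for 24 h. MTT for 3 h, formazan dissolved, OD 570 nm. Viability is % of control ± SEM from three independent experiments.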

HepG2 [20] = experiment: Cytotoxicity against human HepG2 cells assessed as effect on cell viability at 10 to 250 uM after 24 hrs by neutral red assay; format: cell-based; conditions: hepg2, 24 h
Summary of the method: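 HepG2 cells seeded at 5 × 10^4 per well, then after 24 h given medium with 10–250 μM for 24 h. Viability by neutral red staining, OD 570 nm. Results are % of control ± SEM, three independent experiments.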

[21] = Cytotoxicity against mouse CRL-2541 cells assessed as effect on cell viability at 10 to 250 uM after 24 hrs by MTT assay; format: cell-based

SMILES: Cc1ccc(OCCOCCNC(C)CO)c(C)c1 (racemic)
- Activity (Mus musculus [1]): Active
- Activity (Mus musculus [2]): Non-Toxic
- Activity (Mus musculus [3]): Non-Toxic
- Activity (Mus musculus [4]): Non-Toxic
- ED50 (Mus musculus [5]): 27.1 mg/kg
- TD50 at 1 min [6]: 109 mg/kg
- selectivity ratio [7]: 4.02
- Activity (Mus musculus [8]): 6.76 mA
- Activity (Mus musculus [9]): inactive
- Time (Mus musculus [10]): 1269 s
- Time (Mus musculus [11]): 575.8 s
- Activity (Mus musculus [12]): 117.23%
- Activity (Mus musculus [13]): 2.31%
- Time (Mus musculus [14]): 67.25 s
- Activity (Mus musculus [15]): 83.41%
- Activity (Mus musculus [16]): 68.92%
- Time (Mus musculus [17]): 6 s
- Activity (Mus musculus [18]): 0%
- Activity (HepG2 [19]): Non-Toxic
- Activity (HepG2 [20]): Non-Toxic
- Activity [21]: Non-Toxic
